Shown are actives, neighbours in structure and some others; about 2.7% of the full set was active somewhere.
V1R ag counter – counter-screen for oxytocin receptor agonists: human V1a receptor agonists; P37288; CHO-V1R cells, Fluo-8 calcium fluorescence, agonist mode; 0% DMSO, 100% 3 nM vasopressin; activation, % at 3 µM; actives 0.25% (n = 320,000);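 active = activation above the mean activation of all tested compounds plus 3 SD, per screening run, cut at about 20% in these data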;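 note: signal is peak over basal fluorescence ratio across a 100 second FLIPR read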
OX1R antag-1 – blocks the human orexin 1 receptor | O43613 | inhibition, % at 5 µM | CHO/OX1R cells, Fluo-8 calcium fluorescence, orexin A | actives 0.43% (n = 330,000);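 active = inhibition above its plate's threshold, mean inhibition of all tested compounds on the plate plus 3 SD, cut at about 37% in these data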;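 note: 0% = orexin A challenge wells and 100% = SB-334867-A antagonist wells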
OXTR potentiate – human OXTR potentiation; activation, % at 3 µM; CHO-OTR cells, Fluo-8 calcium fluorescence, potentiator mode; 0% = oxytocin EC15, 100% = EC100; actives 0.061% (n = 320,000); P30559;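 active = activation above that plate's cutoff, the mean activation of tested compounds plus 3 SD, cut at about 6.6% in these data, passing the limit was not always enough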;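 note: 100% uses oxytocin at 75 nM as the full agonist control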
Target sequence (P30559 whole entry, looked up): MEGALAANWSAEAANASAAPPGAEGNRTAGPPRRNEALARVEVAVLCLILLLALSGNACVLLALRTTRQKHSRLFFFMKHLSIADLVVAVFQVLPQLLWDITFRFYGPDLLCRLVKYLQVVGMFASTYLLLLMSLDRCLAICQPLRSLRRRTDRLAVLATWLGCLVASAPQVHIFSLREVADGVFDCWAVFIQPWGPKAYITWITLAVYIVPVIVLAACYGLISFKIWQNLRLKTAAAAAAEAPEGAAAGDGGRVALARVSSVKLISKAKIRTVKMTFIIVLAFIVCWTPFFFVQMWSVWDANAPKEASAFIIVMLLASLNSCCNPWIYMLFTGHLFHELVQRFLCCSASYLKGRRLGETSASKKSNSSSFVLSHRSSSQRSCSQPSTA
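Material: human OTR in CHO cells. Compound: 3.0 µM, one dose. Timing: compound 6 min at room temperature before oxytocin, 100 s read. Evaluation: % activation of max/min ratio relative to oxytocin controls. Replication: single well per compound, singlicate. Signal: Fluo-8 calcium dye fluorescence.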
CHO parental Ca – counter-screen for OX1R antagonists: effect in parental CHO cells | actives 0.63% (n = 330,000) | inhibition, % at 5.6 µM | parental CHO-K1, ATP-induced calcium, Fluo-8 fluorescence;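 active = inhibition above that plate's mean sample inhibition plus 3 SD, cut at about 26% in these data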;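 note: 0% = ATP-challenged DMSO wells and 100% = DMSO wells without ATP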
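Measured by: calcium-sensitive Fluo-8 fluorescence / Test system: CHO parental line / Controls: ATP-challenged DMSO wells low, unchallenged DMSO wells high / Measure: % inhibition / Compound: single nominal dose of 5.6 µM per compound / Replicates: single well per compound, no replicates / Reagent: ATP as calcium-mobilizing challenge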
OXTR agonist – activates the human oxytocin receptor. P30559. CHO-OTR cells, Fluo-8 calcium fluorescence; normalized: DMSO 0%, oxytocin 100%. activation, % at 3 µM. actives 0.32% (n = 320,000). AID 2435;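 active = activation above the mean of all tested compounds plus 3 SD, cutoff set per screening run, cut at about 20% in these data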;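 note: peak over basal fluorescence ratio from a 100 s FLIPR kinetic read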
OX1R antag-2 – antagonists of human orexin 1 receptor (OX1R); OX1R-expressing cells, FRET antagonist read-out; inhibition, % at 6.6 µM; actives 1.8% (n = 330,000); AID 485270; in the data active = inhibition mostly above about 38%, no sharp cut-off; inactive = mostly below about 40%;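 note: 0% = agonist challenge alone and 100% = reference antagonist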
Numbers without * were called inactive; . = no result shown.

SMILES	V1R ag counter	OX1R antag-1	OXTR potentiate	CHO parental Ca	OXTR agonist	OX1R antag-2
O=C(Nc1ncc(S(=O)(=O)c2ccc([N+](=O)[O-])cc2)s1)c1cccc2ccccc12	27*	35	-20	32	32*	-4
Cc1ccc(C)c(CNS(=O)(=O)c2c(C)[nH]c(C)c2C(=O)N2CCCCC2)c1	0	-30	5	-22	0	18
O=C(N/N=C/c1cc(Cl)ccc1O)C(=O)Nc1ccccc1OC(F)(F)C(F)F	1	-3	-7	-15	1	69*
CCC(CO)Nc1ncc([N+](=O)[O-])cc1C#N (centres undefined)	-1	1	-9	-3	-1	27
Cn1ccnc1Sc1ccc(C=O)cc1[N+](=O)[O-]	0	6	2	9	1	63
Cc1cc(C)n2nc(SCC(=O)Nc3ccc(F)cc3[N+](=O)[O-])nc2n1	0	-19	-4	-14	-1	29*
CC(C)(C)C(=O)Nc1ccc(C(=O)COC(=O)c2ccccn2)cc1	2	-3	-5	-8	2	4
O=C(NCCN1C(=O)S/C(=C\c2ccc(Cl)cc2)C1=O)c1ccc(F)c(S(=O)(=O)N2CCOCC2)c1	1	-6	-11	-21	2	17
COc1ccc(N(CC(=O)NCCc2ccc(OC)c(OC)c2)S(=O)(=O)c2c(C)noc2C)cc1	2	-17	-8	-30	1	29
CN(C(=O)COC(=O)c1ccc([N+](=O)[O-])cc1)c1ccccc1	2	-25	-13	-11	-1	26
COc1cc(/C=C2/SC(=Nc3ccc(O)cc3)NC2=O)ccc1O	2	3	-10	5	2	13
O=C(Nc1ccccc1F)C1CCCN(S(=O)(=O)c2cccc3cccnc23)C1 (centres undefined)	0	-25	-9	-33	1	35*
C=CCN1C(=O)/C(=C/c2ccc(OCC(=O)O)cc2)S/C1=N/c1nccs1	0	-12	-2	-16	-2	14
CCCCNc1c(-c2ccc(SC3CCCCC3)cc2)nc2ccccn12	0	41	-6	80*	-1	31
CC[C@@H](C)CN1C(=O)N[C@@H](c2ccccc2)C(C(C)=O)=C1C	0	7	-6	-14	-1	7
O=C(CN1C2CCCC1CC(NC(=O)c1ccco1)C2)Nc1ccccc1C(F)(F)F (centres undefined)	0	-3	-13	-4	-1	51*
O=C1C(=O)c2c(C(=O)c3ccccc3)coc2-c2ccccc21	2	-1	-3	-22	0	53*
O=C(O)CCN1C(=O)c2ccc(Oc3ccc([N+](=O)[O-])cc3)cc2C1=O	1	6	-11	-1	0	42
CN1CCN(c2ccccc2NC(=O)c2ccc([N+](=O)[O-])o2)CC1	1	-23	-9	-18	-1	71*
Nc1cc(Cl)ccc1C(=O)OCC(=O)NC1CCCCC1	0	17	-16	30*	-3	25
S=c1[nH]nc(-c2cc(-c3ccccc3)n[nH]2)n1/N=C/c1ccccc1	1	-1	-4	-15	1	12
O=C(CNC(=O)c1ccccc1)N/N=C/c1ccc([N+](=O)[O-])s1	0	-11	2	-10	0	47*
CN(C(=O)CN1C(=O)c2ccc([N+](=O)[O-])cc2C1=O)C1CCCCC1	1	-7	-6	-9	-1	64*
CC1CCCC(C)N1C(=O)COC(=O)c1ccc2ccccc2n1 (centres undefined)	0	-7	0	-14	0	12
CCCC(=O)Nc1ccc(C(=O)Nc2cc(C(F)(F)F)ccc2Cl)cc1	15	-5	-22	69*	16	31
SMILES	V1R ag counter	OX1R antag-1	OXTR potentiate	CHO parental Ca	OXTR agonist	OX1R antag-2
O=C(CSc1nnc(-c2ccccc2)n1Cc1ccco1)Nc1ccc2c(c1)OCCO2	-1	-14	0	-10	0	48*
CCC(NC(=O)Nc1nnc(C(F)(F)F)s1)(C(F)(F)F)C(F)(F)F	12	65*	-11	81*	12	60*
Cc1nc2ccc(NS(=O)(=O)c3ccc(C)c(C)c3)cc2s1	4	32	-17	55*	6	37
O=C(Nc1ccc2c(c1)OCO2)c1c(Cl)nc2sccn12	-2	-16	0	-31	-3	58*
COc1cc(C)c(CN2CCN(S(=O)(=O)c3ccc(Cl)s3)CC2)cc1OC	3	-15	-9	-32	1	12
COc1ccc(-c2cnc[nH]2)cc1	1	1	-1	3	1	5
Cc1ccc(C2(C)NC(=O)N(CC(=O)Nc3ccc4c(c3)OCO4)C2=O)cc1 (centres undefined)	13	-11	-17	-3	14	8
CC1(c2ccccc2Cl)NC(=O)N(CC(=O)Nc2ccccc2OC(F)F)C1=O (centres undefined)	1	-23	0	-17	2	43*
O=C(c1cccs1)N1CCN(c2ccc([N+](=O)[O-])cc2F)CC1	7	-17	-18	-7	7	22
COC(=O)c1sc(NC(=O)COc2cccc(C)c2)nc1C	0	-13	-2	-6	-2	69*
Cc1ccccc1OCC(=O)Nc1ccc2c(c1)Cc1ccccc1-2	0	-30	-2	-19	1	14
O=C(CCl)Nc1c(C(=O)Nc2ccc3c(c2)OCCO3)oc2ccccc12	-1	-6	-7	-16	0	68*
CSc1ccc(S(=O)(=O)NCC(=O)OCC(=O)NCc2ccco2)cc1[N+](=O)[O-]	0	-9	-2	2	-1	44
CCCCNc1c(-c2ccc(OC)c(SC3CCCCC3)c2)nc2ccc(C)cn12	4	90*	-4	98*	-1	32*
COc1ccc(C(=O)O)cc1S(=O)(=O)NC(C)C12CC3CC(CC(C3)C1)C2 (centres undefined)	4	45*	-10	34*	9	2
CC(Sc1nnc(-c2ccco2)n1C)C(=O)N1C(C)CCCC1C (centres undefined)	0	-25	5	-6	0	15
Cc1ccc(C(=O)N2CCN(c3ccc(NC(=O)COc4ccccc4C)cc3)CC2)cc1	3	4	-7	-3	1	4
CCC(C)c1ccc(NC(=S)NCCn2cc(Cl)cn2)cc1 (centres undefined)	2	32	-14	45*	-3	19
O=C(NCc1cccnc1)c1ccc([N+](=O)[O-])o1	2	1	1	-1	0	37
COc1ccc(CN(CCC(C)C)S(=O)(=O)c2ccccc2Br)c(OC)c1	.	42	.	-27	.	38*
CN(C(=O)C1CCC(=O)N(Cc2cccc(F)c2)C1)C1CCCCC1 (centres undefined)	0	-10	-3	7	0	20
O=C(CCS(=O)(=O)c1ccccc1)Nc1cccc(-c2nc3ccccc3s2)c1	9	6	-18	-5	7	55*

High-throughput results (PubChem)
